# Experimental data taken from ChEMBL document CHEMBL3525903 (Drug Metab Dispos, 2013).
# Tests used:
# [1] = target: ATP-binding cassette sub-family C member 2 (Homo sapiens, UniProt Q92887); assay: Inhibition of human MRP2 expressed in MDCK2 cells assessed as reduction of [3H]E217betaG substrate transport at 25 uM by liquid scintillation counting; format: ADME, cell-based; settings: mdck-ii
# Procedure, shortened: (§1)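 Membrane vesicles made from MDCKII cells expressing BCRP or MRP2, and from parental cells (1 μg/μL protein). Run in Tris-sucrose buffer, pH 7.4, with 10 mM MgCl2, creatine phosphokinase and ATP, or AMP as control. Substrates: 0.035 μM [3H]E-sul for BCRP, 2 min; 0.033 μM [3H]E217βG for MRP2, 5 min; both at 37 °C. Stopped ice-cold, filtered, and counted by scintillation.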
# [2] = target: T1, Broad substrate specificity ATP-binding cassette transporter ABCG2 (Homo sapiens, UniProt Q9UNQ0); assay: Inhibition of human BCRP expressed in MDCK2 cells assessed as reduction of [3H]E-sul substrate transport at 50 uM by liquid scintillation counting; format: ADME, cell-based; settings: mdck-ii; procedure, shortened: as §1
# T1 sequence (Q9UNQ0 whole entry): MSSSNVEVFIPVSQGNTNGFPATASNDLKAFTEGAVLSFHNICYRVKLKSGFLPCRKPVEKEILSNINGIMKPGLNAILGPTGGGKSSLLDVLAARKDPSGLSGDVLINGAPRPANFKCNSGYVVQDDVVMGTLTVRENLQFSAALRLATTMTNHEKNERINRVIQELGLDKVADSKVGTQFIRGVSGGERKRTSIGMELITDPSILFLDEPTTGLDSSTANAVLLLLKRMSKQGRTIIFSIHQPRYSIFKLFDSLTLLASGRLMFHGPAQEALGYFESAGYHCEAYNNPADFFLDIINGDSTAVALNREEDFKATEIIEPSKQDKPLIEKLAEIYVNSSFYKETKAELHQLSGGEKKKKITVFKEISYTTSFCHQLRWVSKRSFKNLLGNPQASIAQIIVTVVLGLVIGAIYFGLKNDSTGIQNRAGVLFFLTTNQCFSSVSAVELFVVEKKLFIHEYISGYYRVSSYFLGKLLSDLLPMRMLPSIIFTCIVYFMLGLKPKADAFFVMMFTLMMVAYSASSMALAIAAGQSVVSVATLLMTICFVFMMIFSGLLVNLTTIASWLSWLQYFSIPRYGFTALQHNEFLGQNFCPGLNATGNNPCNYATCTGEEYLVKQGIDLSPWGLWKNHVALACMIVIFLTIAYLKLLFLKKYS
# [3] = target: T2, Solute carrier family 22 member 11 (Homo sapiens, UniProt Q9NSA0); assay: Inhibition of OAT4 (unknown origin) expressed in HEK293 cells assessed as reduction of [3H]E-sul substrate uptake at 500 uM by liquid scintillation counting; format: ADME, cell-based; settings: hek293, 500 µM
# T2 sequence (Q9NSA0 whole entry): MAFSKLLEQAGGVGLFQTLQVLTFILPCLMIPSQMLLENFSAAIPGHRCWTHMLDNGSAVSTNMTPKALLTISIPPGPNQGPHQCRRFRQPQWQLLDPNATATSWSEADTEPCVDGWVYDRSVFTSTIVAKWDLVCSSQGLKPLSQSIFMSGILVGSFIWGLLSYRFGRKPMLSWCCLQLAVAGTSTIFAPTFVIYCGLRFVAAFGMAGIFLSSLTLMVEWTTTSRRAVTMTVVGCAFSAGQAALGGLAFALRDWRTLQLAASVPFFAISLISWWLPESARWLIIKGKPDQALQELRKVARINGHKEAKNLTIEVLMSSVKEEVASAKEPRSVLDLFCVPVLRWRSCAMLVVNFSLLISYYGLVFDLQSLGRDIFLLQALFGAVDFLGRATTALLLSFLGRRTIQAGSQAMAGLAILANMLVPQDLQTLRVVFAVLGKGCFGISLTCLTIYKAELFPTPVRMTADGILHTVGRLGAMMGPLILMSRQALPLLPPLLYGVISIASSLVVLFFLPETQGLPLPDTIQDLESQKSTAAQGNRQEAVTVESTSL
# Procedure, shortened: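 HEK293 cells transfected with OAT4, incubated with 0.1 μM [3H]E-sul and probenecid 500 µM as the inhibitor. Uptake counted by scintillation, normalised to protein, with vector uptake subtracted.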
# [4] = target: T3, Organic anion transporter 3 (Homo sapiens, UniProt Q8TCC7); assay: Inhibition of OAT3 (unknown origin) expressed in HEK293 cells assessed as reduction of [3H]E-sul substrate uptake at 100 uM by liquid scintillation counting; format: ADME, cell-based; settings: hek293, 100 µM
# T3 sequence (Q8TCC7 whole entry): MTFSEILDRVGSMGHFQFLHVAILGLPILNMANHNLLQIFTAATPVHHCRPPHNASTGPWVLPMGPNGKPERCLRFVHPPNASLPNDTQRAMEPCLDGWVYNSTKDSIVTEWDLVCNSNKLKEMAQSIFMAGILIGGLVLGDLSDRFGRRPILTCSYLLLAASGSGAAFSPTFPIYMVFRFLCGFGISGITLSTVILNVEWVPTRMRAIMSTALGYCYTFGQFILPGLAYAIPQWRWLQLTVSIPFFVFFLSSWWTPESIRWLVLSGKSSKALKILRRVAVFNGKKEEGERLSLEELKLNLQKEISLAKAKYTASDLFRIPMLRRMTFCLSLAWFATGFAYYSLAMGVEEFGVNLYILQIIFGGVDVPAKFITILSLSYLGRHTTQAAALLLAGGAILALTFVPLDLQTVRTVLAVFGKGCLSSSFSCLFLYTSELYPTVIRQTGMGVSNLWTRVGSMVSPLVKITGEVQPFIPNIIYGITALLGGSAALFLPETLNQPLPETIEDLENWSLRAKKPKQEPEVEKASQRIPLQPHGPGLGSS
# Procedure, shortened: (§2)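 HEK293 cells transiently transfected with OAT, OATP or OCT plasmid (FuGENE6; 24 h, then 24 h more with sodium butyrate), or stable OCTN1/OCTN2 lines; vector-transfected cells as control. Washed, preincubated 15–60 min at 37 °C in modified Krebs-Henseleit/25 mM HEPES buffer. Uptake of radiolabelled substrate, 100 µM inhibitor. Cells lysed in NaOH and counted by scintillation; counts normalised to medium radioactivity and Lowry protein; vector uptake subtracted.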
# OCTN1 (SLC22A4) = target: T4, OCTN1 (SLC22A4) (Homo sapiens, UniProt Q9H015); assay: Inhibition of OCTN1 (unknown origin) expressed in HEK293 cells assessed as reduction of [3H]ergothioneine substrate uptake at 1500 uM by liquid scintillation counting; format: cell-based; settings: HEK293 cells expressing OCTN1, probe [3H]ergothioneine
# T4 sequence (Q9H015 whole entry): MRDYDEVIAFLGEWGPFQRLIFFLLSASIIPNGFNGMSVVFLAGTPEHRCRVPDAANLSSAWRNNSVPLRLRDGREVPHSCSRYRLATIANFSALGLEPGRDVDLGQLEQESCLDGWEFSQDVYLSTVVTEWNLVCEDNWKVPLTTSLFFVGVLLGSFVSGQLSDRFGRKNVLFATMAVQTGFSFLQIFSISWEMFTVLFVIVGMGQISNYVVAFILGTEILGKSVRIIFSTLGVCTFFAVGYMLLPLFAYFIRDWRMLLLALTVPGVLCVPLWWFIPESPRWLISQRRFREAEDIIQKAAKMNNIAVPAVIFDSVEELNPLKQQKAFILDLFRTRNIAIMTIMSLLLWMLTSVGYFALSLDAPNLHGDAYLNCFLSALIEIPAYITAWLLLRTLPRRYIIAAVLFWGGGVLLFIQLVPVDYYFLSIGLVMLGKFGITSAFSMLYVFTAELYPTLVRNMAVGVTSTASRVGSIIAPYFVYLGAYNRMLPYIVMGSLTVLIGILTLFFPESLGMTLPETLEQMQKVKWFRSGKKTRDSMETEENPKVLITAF
# Procedure, shortened: (§3)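 HEK293 cells stably expressing OCTN1 or OCTN2, cultured two days before the assay. Quinidine 1500 µM tested against [3H]ergothioneine (1 μM, OCTN1) or [3H]carnitine (0.1 μM, OCTN2). Vector-cell uptake subtracted.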
# OCTN2 = target: T5, OCTN2 (Homo sapiens, UniProt O76082); assay: Inhibition of OCTN2 (unknown origin) expressed in HEK293 cells assessed as reduction of [3H]carnitine substrate uptake at 1500 uM by liquid scintillation counting; format: cell-based; settings: HEK293 cells expressing OCTN2, probe [3H]carnitine; procedure, shortened: as §3
# T5 sequence (O76082 whole entry): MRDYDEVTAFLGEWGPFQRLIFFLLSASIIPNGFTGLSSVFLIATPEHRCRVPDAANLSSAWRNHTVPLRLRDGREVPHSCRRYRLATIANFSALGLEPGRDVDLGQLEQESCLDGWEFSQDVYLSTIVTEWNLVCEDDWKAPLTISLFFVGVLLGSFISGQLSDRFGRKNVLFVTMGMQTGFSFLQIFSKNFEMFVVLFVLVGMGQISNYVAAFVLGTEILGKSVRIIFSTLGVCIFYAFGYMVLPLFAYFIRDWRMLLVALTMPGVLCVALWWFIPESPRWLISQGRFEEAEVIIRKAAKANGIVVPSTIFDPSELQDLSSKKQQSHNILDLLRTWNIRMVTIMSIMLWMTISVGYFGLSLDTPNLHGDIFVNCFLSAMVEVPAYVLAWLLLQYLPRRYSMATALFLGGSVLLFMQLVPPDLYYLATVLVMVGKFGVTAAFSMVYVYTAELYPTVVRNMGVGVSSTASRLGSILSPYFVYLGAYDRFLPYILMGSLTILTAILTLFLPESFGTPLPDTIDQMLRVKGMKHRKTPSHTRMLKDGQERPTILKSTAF
# [5] = target: T6, Solute carrier organic anion transporter family member 1B3 (Homo sapiens, UniProt Q9NPD5); assay: Inhibition of OATP1B3 (unknown origin) expressed in HEK293 cells assessed as reduction of [3H]CCK8 substrate uptake at 100 uM by liquid scintillation counting; format: ADME, cell-based; settings: hek293, 100 µM; procedure, shortened: as §2
# T6 sequence (Q9NPD5 whole entry): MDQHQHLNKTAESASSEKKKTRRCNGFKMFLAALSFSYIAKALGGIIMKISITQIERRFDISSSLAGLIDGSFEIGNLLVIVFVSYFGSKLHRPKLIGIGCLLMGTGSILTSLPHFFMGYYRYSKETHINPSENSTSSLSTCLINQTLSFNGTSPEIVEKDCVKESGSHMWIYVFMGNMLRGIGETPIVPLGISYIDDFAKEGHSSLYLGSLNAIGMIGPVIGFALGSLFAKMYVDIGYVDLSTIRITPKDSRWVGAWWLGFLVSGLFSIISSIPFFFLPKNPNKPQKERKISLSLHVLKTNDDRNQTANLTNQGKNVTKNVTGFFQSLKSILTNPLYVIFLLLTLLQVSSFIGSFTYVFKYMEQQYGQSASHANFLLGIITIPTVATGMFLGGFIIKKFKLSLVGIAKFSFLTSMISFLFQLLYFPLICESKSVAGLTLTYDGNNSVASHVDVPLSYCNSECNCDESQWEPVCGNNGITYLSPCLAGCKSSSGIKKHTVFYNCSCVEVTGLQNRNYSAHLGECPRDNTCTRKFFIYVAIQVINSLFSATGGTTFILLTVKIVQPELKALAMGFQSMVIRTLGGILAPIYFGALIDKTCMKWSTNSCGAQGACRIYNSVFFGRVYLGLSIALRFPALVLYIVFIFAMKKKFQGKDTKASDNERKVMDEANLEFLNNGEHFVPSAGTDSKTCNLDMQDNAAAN
# [6] = target: T7, Solute carrier organic anion transporter family member 1B1 (Homo sapiens, UniProt Q9Y6L6); assay: Inhibition of OATP1B1 (unknown origin) expressed in HEK293 cells assessed as reduction of [3H]E217betaG substrate uptake at 100 uM by liquid scintillation counting; format: ADME, cell-based; settings: hek293, 100 µM; procedure, shortened: as §2
# T7 sequence (Q9Y6L6 whole entry): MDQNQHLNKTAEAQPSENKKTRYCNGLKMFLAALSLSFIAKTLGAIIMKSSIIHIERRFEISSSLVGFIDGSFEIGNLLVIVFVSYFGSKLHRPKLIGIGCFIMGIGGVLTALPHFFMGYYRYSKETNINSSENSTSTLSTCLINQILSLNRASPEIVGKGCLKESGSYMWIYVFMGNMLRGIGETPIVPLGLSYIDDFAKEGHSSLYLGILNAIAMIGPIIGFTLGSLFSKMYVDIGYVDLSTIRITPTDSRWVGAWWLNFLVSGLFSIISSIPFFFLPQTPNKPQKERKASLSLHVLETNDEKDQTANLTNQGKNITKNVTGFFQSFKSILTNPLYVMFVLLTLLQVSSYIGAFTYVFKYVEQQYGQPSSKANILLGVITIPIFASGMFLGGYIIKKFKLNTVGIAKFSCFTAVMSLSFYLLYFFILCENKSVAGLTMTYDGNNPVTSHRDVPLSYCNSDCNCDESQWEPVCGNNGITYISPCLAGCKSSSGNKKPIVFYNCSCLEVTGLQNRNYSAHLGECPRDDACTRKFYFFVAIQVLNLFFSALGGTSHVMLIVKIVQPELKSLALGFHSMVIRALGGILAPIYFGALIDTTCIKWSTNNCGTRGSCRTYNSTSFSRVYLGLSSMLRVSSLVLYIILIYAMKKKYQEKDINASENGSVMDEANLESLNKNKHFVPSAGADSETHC
# Chain of ATP-binding cassette sub-family C member 2 (Q92887 whole entry): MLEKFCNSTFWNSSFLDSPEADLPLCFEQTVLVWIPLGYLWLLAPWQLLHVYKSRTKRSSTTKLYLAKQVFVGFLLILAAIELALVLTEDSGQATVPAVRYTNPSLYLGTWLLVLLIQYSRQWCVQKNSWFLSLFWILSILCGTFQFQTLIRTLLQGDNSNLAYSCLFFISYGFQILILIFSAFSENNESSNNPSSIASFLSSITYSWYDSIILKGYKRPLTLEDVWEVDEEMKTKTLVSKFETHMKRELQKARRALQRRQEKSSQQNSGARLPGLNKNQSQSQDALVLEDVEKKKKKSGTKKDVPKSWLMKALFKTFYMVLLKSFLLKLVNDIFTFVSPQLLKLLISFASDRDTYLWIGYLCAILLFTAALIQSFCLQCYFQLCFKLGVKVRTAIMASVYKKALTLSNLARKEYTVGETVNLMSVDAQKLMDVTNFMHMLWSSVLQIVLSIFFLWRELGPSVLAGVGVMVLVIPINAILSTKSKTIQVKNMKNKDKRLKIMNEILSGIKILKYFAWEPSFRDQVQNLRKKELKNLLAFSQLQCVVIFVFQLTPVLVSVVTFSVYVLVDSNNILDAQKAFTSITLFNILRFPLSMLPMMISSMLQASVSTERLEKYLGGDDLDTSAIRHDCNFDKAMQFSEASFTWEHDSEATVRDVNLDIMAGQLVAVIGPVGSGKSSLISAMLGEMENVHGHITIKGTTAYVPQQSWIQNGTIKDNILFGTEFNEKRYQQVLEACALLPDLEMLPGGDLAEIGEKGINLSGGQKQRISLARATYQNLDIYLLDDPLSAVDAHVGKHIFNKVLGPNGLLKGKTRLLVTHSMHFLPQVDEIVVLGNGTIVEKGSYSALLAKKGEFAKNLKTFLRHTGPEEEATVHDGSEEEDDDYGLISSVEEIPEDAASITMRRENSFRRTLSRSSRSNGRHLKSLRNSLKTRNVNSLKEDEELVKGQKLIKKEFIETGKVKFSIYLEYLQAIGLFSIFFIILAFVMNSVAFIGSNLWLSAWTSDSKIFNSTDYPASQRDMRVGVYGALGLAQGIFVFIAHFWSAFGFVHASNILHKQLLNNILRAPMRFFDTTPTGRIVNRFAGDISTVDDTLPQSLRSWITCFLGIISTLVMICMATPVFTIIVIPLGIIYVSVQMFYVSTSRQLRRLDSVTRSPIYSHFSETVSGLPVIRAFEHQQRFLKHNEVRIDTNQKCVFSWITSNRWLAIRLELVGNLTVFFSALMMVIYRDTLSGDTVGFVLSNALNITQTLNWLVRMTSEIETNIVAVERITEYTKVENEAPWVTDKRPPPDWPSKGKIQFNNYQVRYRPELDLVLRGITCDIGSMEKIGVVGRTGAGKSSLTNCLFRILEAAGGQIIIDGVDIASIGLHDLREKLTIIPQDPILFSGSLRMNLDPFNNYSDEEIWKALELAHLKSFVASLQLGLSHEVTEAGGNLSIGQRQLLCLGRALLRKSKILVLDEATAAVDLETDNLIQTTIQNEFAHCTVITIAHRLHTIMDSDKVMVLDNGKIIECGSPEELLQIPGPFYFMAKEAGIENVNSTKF
compound,measurement,setting,value
CN(C)C(=O)CCSC(SCCC(=O)O)c1cccc(/C=C/c2ccc3ccc(Cl)cc3n2)c1 (stereo not drawn) [MK-571],inhibition (INH),[1],Active
COc1cc2nc(N3CCN(C(=O)c4ccco4)CC3)nc(N)c2cc1OC [PRAZOSIN],inhibition (INH),[2],Active
CCCN(CCC)S(=O)(=O)c1ccc(C(=O)O)cc1 [PROBENECID],inhibition (INH),[3],81.4%
same,inhibition (INH),[4],88.5%
C=C[C@H]1C[N@@]2CC[C@H]1C[C@@H]2[C@@H](O)c1ccnc2ccc(OC)cc12 [QUINIDINE],inhibition at 1500 µM,OCTN1 (SLC22A4),83.9%
same,inhibition at 1500 µM,OCTN2,89.9%
CO[C@H]1/C=C/O[C@@]2(C)Oc3c(C)c(O)c4c(O)c(c(/C=N/N5CCN(C)CC5)c(O)c4c3C2=O)NC(=O)/C(C)=C\C=C\[C@H](C)[C@H](O)[C@@H](C)[C@@H](O)[C@@H](C)[C@H](OC(C)=O)[C@@H]1C [RIFAMPIN],inhibition (INH),[5],97.4%
same,inhibition (INH),[6],98.4%
